This is an account of results in ChEMBL document CHEMBL1151817, “Steroids from an Australian sponge Psammoclema sp” (J Nat Prod, 2009).

Assay [1] is filed under the species Ovis aries. The assay is described as follows: (§1) Inhibition of dynamin 1 GTPase activity in sheep brain peripheral membrane by microplate spectrophotometry. The class given is cell membranes. Summed up: (§2)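 Sheep brain dynamin I, affinity-purified on GST-Amph2-SH3, used at 20 nM. Sample preincubated 12 min at 37 °C with 0.3 mM GTP in Tris pH 7.5 buffer containing Mg2+, Tween 80 and protease inhibitors. Enzyme then added; 30 min at 37 °C with shaking; phosphatidylserine liposome stimulation. Stopped with EDTA; malachite green phosphate readout at 650 nm against phosphate standard curve.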

The test system of assay [2] is A2780. Briefly: Cytotoxicity against human A2780 cells after 72 hrs by MTT assay. The note with it: A2780, 72 h. The class given is functional. The gist of the method: (§3)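 ATCC lines grown in DMEM with 10% FBS, glutamine, antibiotics, 37 °C, 5% CO2; 2000–3000 cells/well plated, compound added 24 h later during log growth. Eight concentrations, 0.25–50 μM (from 20 mM DMSO stock), 72 h exposure; MTT absorbance at 540 nm. GI50 = concentration giving 50% growth inhibition versus untreated cells; duplicate wells, two separate experiments.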

Assay [3] concerns MCF7. Briefly: Cytotoxicity against human MCF7 cells after 72 hrs by MTT assay. In kind it is functional. The note with it: MCF7, 72 h. Summed up:
as §3

In assay [4] the test system is DU-145. The assay is described as follows: Cytotoxicity against human DU145 cells after 72 hrs by MTT assay. In kind it is functional. The settings on record: DU-145, 72 h. The gist of the method:
as §3

Assay [5] concerns HT-29. The assay is described as follows: Cytotoxicity against human HT-29 cells after 72 hrs by MTT assay. In kind it is functional. The note with it: HT-29, 72 h. Summed up: as §3
Assay [6] can be described thus: as §1. The class given is cell membranes, Ovis aries. Summed up: as §2

SMILES strings stand for the structures. The source made the active and inactive calls. The rule behind the calls is not given here.

As for `CC(C)C(C)/C=C/C(C)C1C(O)CC2C3CCC4CC(O)CCC4(C)C3CC(O)C21C` (stereo not given), the result in assay [1] was inactive. The GI50 in assay [2] came out at 10 µM; in assay [3], 17 µM; in assay [4], 27 µM; in assay [5] it was 7 µM.

As to `C=C(CCC(C)C1C(O)CC2C3CCC4CC(O)CCC4(C)C3CC(O)C21C)C(C)C` (stereo not given), the outcome in assay [1] was inactive. Further, the GI50 came to 19 µM in assay [2], 18 µM in assay [3], 27 µM in assay [4] and 18 µM in assay [5].

In the case of `C=C(C)C(CC)CCC(C)C1C(O)CC2C3CCC4CC(O)CCC4(C)C3CC(O)C21C` (stereo not given), the IC50 in assay [6] was more than 300 µM. Moreover, the GI50 in assay [2] is 11 µM; in assay [3], 10 µM; in assay [4] it was 13 µM; in assay [5] it was 7.1 µM.

As to `CC(C)CCCC(C)C1C(O)CC2C3CCC4CC(O)CCC4(C)C3CC(O)C21C` (stereo not given), the result in assay [1] was inactive. The GI50 came out at 5.4 µM in assay [2], 5.5 µM in assay [3], 6.7 µM in assay [4] and 5 µM in assay [5].
